From ChEMBL document CHEMBL1138651, “Synthesis of small molecule CDC25 phosphatases inhibitors” (Bioorg Med Chem Lett, 2004)

Columns and labels:
[1] = target: T1, M-phase inducer phosphatase 3 (Homo sapiens, UniProt P30307); test: Inhibitory concentration for human cell division cycle 25 degree C phosphatase; […]
T1 sequence (P30307 whole entry): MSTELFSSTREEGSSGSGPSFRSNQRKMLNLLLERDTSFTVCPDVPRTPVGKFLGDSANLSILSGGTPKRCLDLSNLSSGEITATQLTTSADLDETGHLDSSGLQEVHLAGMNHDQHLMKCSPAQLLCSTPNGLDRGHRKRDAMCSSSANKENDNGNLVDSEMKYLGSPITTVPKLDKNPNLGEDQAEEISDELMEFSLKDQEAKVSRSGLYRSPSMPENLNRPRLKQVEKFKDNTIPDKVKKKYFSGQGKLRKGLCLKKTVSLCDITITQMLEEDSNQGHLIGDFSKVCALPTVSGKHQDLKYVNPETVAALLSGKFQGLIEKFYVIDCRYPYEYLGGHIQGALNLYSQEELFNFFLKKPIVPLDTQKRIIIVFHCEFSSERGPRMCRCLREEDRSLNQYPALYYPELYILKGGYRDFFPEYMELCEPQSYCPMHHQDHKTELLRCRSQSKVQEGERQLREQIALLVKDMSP

[2] = target: T1, M-phase inducer phosphatase 3; test: Inhibitory concentration for human cell division cycle 25 degree C phosphatase
How it was run: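 Recombinant human CDC25C expressed as an MBP fusion, assayed with 3-O-methylfluorescein phosphate (OMFP) as substrate. Dose-response used to derive IC50, with menadione as positive control. Values are the mean ± SEM of at least two independent experiments. Compounds with IC50 > 80 µM were scored not active.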

| IC50 [2] [µM] | Structure (SMILES) | IC50 [1] [µM] |
| --- | --- | --- |
|  | COc1cc(N(C)C)ccc1CN(C)CCc1ccc([N+](=O)[O-])cc1 | > 80 |
|  | CN(CCc1ccc([N+](=O)[O-])cc1)Cc1cc([N+](=O)[O-])ccc1O | > 80 |
| 4 | COc1cc(N(C)C)cc(CNCCc2ccc([N+](=O)[O-])cc2)c1O |  |
|  | CN(CCc1ccc([N+](=O)[O-])cc1)Cc1ccccc1 | > 80 |
|  | COc1ccc(OC)c(CN(C)CCc2ccc([N+](=O)[O-])cc2)c1 | > 80 |
| 20.7 | COc1cc(CN(C)CCc2ccc([N+](=O)[O-])cc2)cc(N(C)C)c1O |  |
|  | COc1cccc(CN(C)CCc2ccc([N+](=O)[O-])cc2)c1O | > 80 |
| 18.8 | CC1=CC(=O)c2ccccc2C1=O [MENADIONE] |  |
|  | CN(CCc1ccc([N+](=O)[O-])cc1)Cc1cccc(N(C)C)c1 | > 80 |
|  | COc1cccc(CN(C)CCc2ccc([N+](=O)[O-])cc2)c1OC | > 80 |
|  | COc1cccc(CN(C)CCc2ccc([N+](=O)[O-])cc2)c1 | > 80 |
|  | CN(CCc1ccc([N+](=O)[O-])cc1)Cc1ccccc1O | > 80 |
|  | CN(CCc1ccc([N+](=O)[O-])cc1)Cc1ccc(N(C)C)cc1 | > 80 |

| Structure (SMILES) | IC50 [2] [µM] | IC50 [1] [µM] |
| --- | --- | --- |
| CN(CCc1ccc([N+](=O)[O-])cc1)Cc1cc(N(C)C)ccc1O | 5.6 |  |
| CN(C)c1ccc(O)c(CNCCc2ccc([N+](=O)[O-])cc2)c1 | 3.9 |  |
